According to ChEMBL document CHEMBL4138042, “A Scaffold Merging Approach to Hsp90 C-terminal Inhibition: Synthesis and Evaluation of a Chimeric Library” (Medchemcomm, 2017):
Active and inactive are the calls of the source. The calls are words filed in the database; no cut-off is given here.

How the values were obtained:
[1] = system: MCF7; assay: Antiproliferative activity in human MCF7 cells incubated for 72 hrs by MTS/PMS cell proliferation assay; format: functional, cell-based; settings: MCF7, 72 h
Procedure, shortened: (§1)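 Values are mean ± SD of at least three separate experiments, each run in triplicate.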

[2] = system: SK-BR-3; assay: Antiproliferative activity in human SKBR3 cells incubated for 72 hrs by MTS/PMS cell proliferation assay; format: functional, cell-based; settings: SK-BR-3, 72 h; procedure, shortened: as §1
[3] = target: T1, Heat shock protein HSP90 (Homo sapiens) (UniProt P07900+P08238); assay: Inhibition of HSP90 in human PC3-MM2 cells expressing luciferase assessed as reduction in heat-denatured lucifearse refolding incubated for 1 hr by luciferase rematuration assay; format: cell-based
Procedure, shortened: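 PC3-MM2 cells expressing firefly luciferase were heated to denature luciferase, then incubated with DMSO or test compound. Luciferase activity was then measured to gauge refolding. Read-out is RLU relative to DMSO, given as mean ± SD of at least two separate experiments run in triplicate.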

[4] = target: T1, Heat shock protein HSP90 (Homo sapiens); assay: Inhibition of HSP90 in human MCF7 cells assessed as reduction in HER2 protein level incubated for 24 hrs by Western blotting method; format: cell-based
Procedure, shortened: (§2)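 Treated MCF-7 cells were analysed by western blot for the Hsp90 clients HER2, CDK4, ER-α and cyclin D1. Actin served as the Hsp90-independent control protein.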

[5] = target: T1, Heat shock protein HSP90 (Homo sapiens); assay: Inhibition of HSP90 in human MCF7 cells assessed as reduction in CDK4 protein level incubated for 24 hrs by Western blotting method; format: cell-based; procedure, shortened: as §2
[6] = target: T1, Heat shock protein HSP90 (Homo sapiens); assay: Inhibition of HSP90 in human MCF7 cells assessed as reduction in ERalpha protein level incubated for 24 hrs by Western blotting method; format: cell-based; procedure, shortened: as §2
[7] = target: T1, Heat shock protein HSP90 (Homo sapiens); assay: Inhibition of HSP90 in human MCF7 cells assessed as reduction in cyclin D1 protein level incubated for 24 hrs by Western blotting method; format: cell-based; procedure, shortened: as §2
[8] = system: MCF7; assay: Effect on actin protein expression in human MCF7 cells at 0.5 and 10 fold antiproliferative IC50 incubated for 24 hrs by Western blotting method; format: cell-based; settings: mcf7, 24 h; procedure, shortened: as §2
[9] = system: MCF7; assay: Induction of heat shock response in human MCF7 cells assessed as effect on Hsp90 protein levels at antiproliferative 0.5 and 10 fold IC50 incubated for 24 hrs by Western blotting method; format: cell-based; settings: mcf7, 24 h
[10] = system: MCF7; assay: Induction of heat shock response in human MCF7 cells assessed as effect on Hsp70 protein levels at 0.5 and 10 fold antiproliferative IC50 incubated for 24 hrs by Western blotting method; format: cell-based; settings: mcf7, 24 h
[11] = Inhibition of full length chicken Hsp90beta (1 to 728 amino acids); set-up: species or system Gallus gallus

| SMILES | EC50 [1] [µM] | EC50 [2] [µM] | inhibition [3] | also measured |
| --- | --- | --- | --- | --- |
| COc1cccc(-c2cc(C(=O)Nc3ccc(-c4ccc(OC5CCN(C)CC5)cc4-c4cccc(C(F)(F)F)c4)cc3)ccc2OC)c1 | 2.2 | 1.8 |  |  |
| COc1cccc(-c2cc(C(=O)Nc3cccc(-c4ccc(OC5CCN(C)CC5)cc4-c4cccc(C(F)(F)F)c4)c3)ccc2OC)c1 | 2.3 | 1.9 |  |  |
| COc1cccc(-c2cc(C(=O)Nc3cccc(-c4ccc(OC5CCN(C)CC5)cc4-c4cccc(F)c4)c3)ccc2OC)c1 | 4.2 | 4.1 |  |  |
| CC(=O)Oc1ccc(C(=O)Nc2cccc(-c3ccc(OC4CCN(C)CC4)cc3-c3cccc(C(F)(F)F)c3)c2)cc1CC=C(C)C | 3 | 2.9 |  |  |
| CN1CCC(Oc2ccc(-c3ccc(NC(=O)c4ccc(C(C)(C)C)cc4)cc3)c(-c3cccc(F)c3)c2)CC1 | 4.2 | 4.2 |  |  |
| CN1CCC(Oc2ccc(-c3cccc(NC(=O)c4ccc(C(C)(C)C)cc4)c3)c(-c3cccc(F)c3)c2)CC1 | 5.2 | 6.2 |  |  |
| CN1CCC(Oc2ccc(-c3cccc(NC(=O)c4cn(Cc5ccccc5)nn4)c3)c(-c3cccc(C(F)(F)F)c3)c2)CC1 | 1.7 | 2.2 | Active | inhibition [4]: Dose-dependent effect; inhibition [5]: Dose-dependent effect; inhibition [6]: Dose-dependent effect; inhibition [7]: Dose-dependent effect; Activity [8]: Non-Toxic; Activity [9]: Non-Toxic; Activity [10]: Non-Toxic |
| CN1CCC(Oc2ccc(-c3ccc(NC(=O)c4ccc(Br)cc4)cc3)c(-c3cccc(C(F)(F)F)c3)c2)CC1 | 3.4 | 3.5 | Active | inhibition [4]: Dose-dependent effect; inhibition [5]: Dose-dependent effect; inhibition [6]: Dose-dependent effect; inhibition [7]: Dose-dependent effect; Activity [8]: Non-Toxic; Activity [9]: Non-Toxic; Activity [10]: Non-Toxic |
| COc1ccc(Cn2cc(C(=O)Nc3cccc(-c4ccc(OC5CCN(C)CC5)cc4-c4cccc(C(F)(F)F)c4)c3)nn2)cc1 | 4 | 4 | Active |  |
| CN1CCC(Oc2ccc(-c3cccc(NC(=O)c4cn(Cc5ccc(C(C)(C)C)cc5)nn4)c3)c(-c3cccc(C(F)(F)F)c3)c2)CC1 | 3 | 3 | inactive |  |
| CC(=O)Oc1ccc(C(=O)Nc2ccc(-c3ccc(OC4CCN(C)CC4)cc3-c3cccc(C(F)(F)F)c3)cc2)cc1CC=C(C)C | 2.6 | 2.3 |  |  |
| COc1ccc(Cn2cc(C(=O)Nc3ccc(-c4ccc(OC5CCN(C)CC5)cc4-c4cccc(C(F)(F)F)c4)cc3)nn2)cc1 | 0.9 | 0.5 | Active |  |
| CN1CCC(Oc2ccc(-c3ccc(NC(=O)c4cn(Cc5ccccc5)nn4)cc3)c(-c3cccc(C(F)(F)F)c3)c2)CC1 | 2.9 | 2.2 | Active |  |
| COc1cccc(-c2cc(C(=O)Nc3ccc(-c4ccc(OC5CCN(C)CC5)cc4-c4cccc(F)c4)cc3)ccc2OC)c1 | 2.1 | 4.2 |  |  |
| CN1CCC(Oc2ccc(-c3ccc(NC(=O)c4ccc(Br)cc4)cc3)c(-c3cccc(F)c3)c2)CC1 | 5.1 | 5.2 | Active |  |
| CN1CCC(Oc2ccc(-c3cccc(NC(=O)c4cn(Cc5ccc([N+](=O)[O-])cc5)nn4)c3)c(-c3cccc(C(F)(F)F)c3)c2)CC1 | 2 | 1.9 | Active |  |
| CN1CCC(Oc2ccc(-c3cccc(NC(=O)c4ccc(C(C)(C)C)cc4)c3)c(-c3cccc(C(F)(F)F)c3)c2)CC1 | 2.8 | 1.8 |  |  |
| CO[C@@H]1[C@@H](OC(N)=O)[C@@H](O)[C@H](Oc2ccc3c(O)c(NC(=O)c4ccc(O)c(CC=C(C)C)c4)c(=O)oc3c2C)OC1(C)C [NOVOBIOCIN] |  |  |  | EC50 [11]: 700 µM |
| COc1cccc(-c2cc(C(=O)Nc3cccc(-c4ccc(OC5CCN(C)CC5)cc4)c3)ccc2OC)c1 | 1.6 | 1.5 |  |  |
| CC(=O)Oc1ccc(C(=O)Nc2cccc(-c3ccc(OC4CCN(C)CC4)cc3-c3cccc(F)c3)c2)cc1CC=C(C)C | 4.4 | 3.3 |  |  |
| CC(=O)Oc1ccc(C(=O)Nc2ccc(-c3ccc(OC4CCN(C)CC4)cc3-c3cccc(F)c3)cc2)cc1CC=C(C)C | 3.3 | 3.2 |  |  |
| CN1CCC(Oc2ccc(-c3ccc(NC(=O)c4ccc(C(C)(C)C)cc4)cc3)c(-c3cccc(C(F)(F)F)c3)c2)CC1 | 3 | 2.4 |  |  |
| COc1cccc(-c2cc(C(=O)NCCc3ccc(OC4CCN(C)CC4)cc3-c3cccc(C(F)(F)F)c3)ccc2OC)c1 | 2.7 | 3.5 |  |  |
| CN1CCC(Oc2ccc(-c3cccc(NC(=O)c4ccc(Br)cc4)c3)c(-c3cccc(C(F)(F)F)c3)c2)CC1 | 3.9 | 3 | Active | inhibition [4]: Dose-dependent effect; inhibition [5]: Dose-dependent effect; inhibition [6]: Dose-dependent effect; inhibition [7]: Dose-dependent effect; Activity [8]: Non-Toxic; Activity [9]: Non-Toxic; Activity [10]: Non-Toxic |
| CN1CCC(Oc2ccc(-c3cccc(NC(=O)c4ccc(Br)cc4)c3)c(-c3cccc(F)c3)c2)CC1 | 5.6 | 5.9 | Active |  |
| CN1CCC(Oc2ccc(-c3ccc(NC(=O)c4cn(Cc5ccc(C(C)(C)C)cc5)nn4)cc3)c(-c3cccc(C(F)(F)F)c3)c2)CC1 | 5 | 4.4 | inactive |  |
| CN1CCC(Oc2ccc(-c3ccc(NC(=O)c4cn(Cc5ccc([N+](=O)[O-])cc5)nn4)cc3)c(-c3cccc(C(F)(F)F)c3)c2)CC1 | 1 | 0.8 | Active |  |
